According to ChEMBL document CHEMBL1127071, “Structure-activity relationships of C-terminal endothelin hexapeptide antagonists” (J Med Chem, 1993):
Where a SMILES comes first, the peptide text is derived from it. [ ]: non-standard residue; d: D form. dDip = N[C@@H](C(=O)O)C(c1ccccc1)c1ccccc1; Orn = NCCC[C@H](N)C(=O)O

Columns and labels:
Endothelin receptor = molecular target: T1, Endothelin receptor (Rattus norvegicus, UniProt P26684+P21451); experiment: Binding affinity against Endothelin receptor from rat heart ventricle; format: protein assay
T1 sequence (P26684 whole entry): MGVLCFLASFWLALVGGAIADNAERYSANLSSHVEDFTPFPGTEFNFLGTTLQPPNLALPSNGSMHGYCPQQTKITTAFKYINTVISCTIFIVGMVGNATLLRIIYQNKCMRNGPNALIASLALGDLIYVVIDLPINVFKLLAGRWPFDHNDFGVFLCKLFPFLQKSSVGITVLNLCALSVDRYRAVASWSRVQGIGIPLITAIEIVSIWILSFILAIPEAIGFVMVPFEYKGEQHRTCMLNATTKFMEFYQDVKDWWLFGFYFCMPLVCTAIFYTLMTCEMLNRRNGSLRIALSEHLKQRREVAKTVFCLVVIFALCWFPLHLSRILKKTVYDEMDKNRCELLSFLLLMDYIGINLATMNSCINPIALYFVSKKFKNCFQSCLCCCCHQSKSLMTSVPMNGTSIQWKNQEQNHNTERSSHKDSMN
T1 sequence (P21451 whole entry): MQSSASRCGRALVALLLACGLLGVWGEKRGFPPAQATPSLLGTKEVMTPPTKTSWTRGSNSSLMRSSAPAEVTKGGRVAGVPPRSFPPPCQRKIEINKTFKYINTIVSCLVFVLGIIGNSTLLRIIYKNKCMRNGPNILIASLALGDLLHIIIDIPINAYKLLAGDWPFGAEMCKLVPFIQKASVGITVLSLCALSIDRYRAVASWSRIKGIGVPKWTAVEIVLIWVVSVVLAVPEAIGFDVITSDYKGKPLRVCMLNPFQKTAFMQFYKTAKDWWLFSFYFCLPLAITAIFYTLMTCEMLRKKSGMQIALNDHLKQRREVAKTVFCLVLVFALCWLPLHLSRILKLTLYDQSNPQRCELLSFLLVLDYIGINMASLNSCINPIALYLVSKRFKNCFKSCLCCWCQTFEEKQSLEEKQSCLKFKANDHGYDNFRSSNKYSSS

Rattus norvegicus = organism: Rattus norvegicus; experiment: Inhibition of ET-1 stimulated inositol phosphate accumulation in rat fibroblast; format: functional, organism-based
Summary of the method: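 Rat skin fibroblasts prelabelled with [3H]inositol; ET-1-stimulated accumulation of total [3H]inositol phosphates in presence of Li+, measured by anion-exchange chromatography.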

[1] = molecular target: T2, Endothelin receptor type B (Rattus norvegicus, UniProt P21451); experiment: Effective concentration against Endothelin B receptor from rat cerebellum; format: tissue-based
T2 sequence (P21451 whole entry): T1 sequence (P21451 whole entry)
Summary of the method: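 Competition binding of 30 pM [125I]-ET-1 (2,000 Ci/mmol) to 5 µg membranes: rabbit renal artery vascular smooth muscle (ETA) or adult rat cerebellum (ETB). Buffer is 20 mM Tris, 2 mM EDTA, 100 µM PMSF and 100 µM bacitracin, pH 7.4, 37 °C, 2 h. Reaction stopped by GF/B filtration. Nonspecific binding measured with 100 nM ET-1. Triplicate points; IC50 from a one-site nonlinear fit.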

Oryctolagus cuniculus = organism: Oryctolagus cuniculus; experiment: Effective concentration against ET-1 stimulated arachidonic acid release in rabbit renal artery vascular smooth muscle cells; format: functional
Summary of the method: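 Confluent rabbit renal artery smooth muscle cells loaded 18 h at 37 °C with 0.25 µCi/mL [3H]arachidonic acid in DME/F12 with 0.5% FCS. Cells washed in Hank's/10 mM HEPES/fatty acid-free BSA buffer with three 5-min incubations. Then exposed 30 min to test compound (1 nM to 1 µM) plus 0.3 nM ET-1. Released [3H] counted by liquid scintillation; IC50 determined.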

Structure (SMILES)	EC50 [1]	EC50 (Oryctolagus cuniculus)	IC50 (Endothelin receptor)	IC50 (Rattus norvegicus)
CC[C@@H](C)[C@@H](NC(=O)[C@@H](NC(=O)[C@H](CC(=O)O)NC(=O)[C@H](CC(C)C)NC(=O)[C@H](Cc1c[nH]cn1)NC(C)=O)[C@@H](C)CC)C(=O)N[C@@H](Cc1c[nH]c2ccccc12)C(=O)O			16900 nM	> 100000 nM
CC[C@H](C)[C@H](NC(=O)[C@H](CC(=O)O)NC(=O)[C@H](CC(C)C)NC(=O)[C@H](N)C(c1ccccc1)c1ccccc1)C(=O)N[C@H](C(=O)N[C@@H](Cc1c[nH]c2ccccc12)C(=O)O)[C@@H](C)CC (H-[dDip]LDIIW-OH)	1900 nM			
CC[C@H](C)[C@H](NC(=O)[C@H](CC(=O)O)NC(=O)[C@H](CC(C)C)NC(=O)[C@H](NC(C)=O)C(c1ccccc1)c1ccccc1)C(=O)N[C@H](C(=O)N[C@@H](Cc1ccc(O)cc1)C(=O)O)[C@@H](C)CC (Ac-[dDip]LDIIY-OH)	6100 nM	4300 nM		
CC[C@H](C)[C@H](NC(=O)[C@H](CC(=O)O)NC(=O)[C@H](CC(C)C)NC(=O)[C@H](Cc1c[nH]cn1)NC(C)=O)C(=O)N[C@H](C(=O)N[C@@H](Cc1c[nH]c2ccccc12)C(=O)O)[C@@H](C)CC			58000 nM	50000 nM
CC[C@H](C)[C@H](NC(=O)[C@@H](NC(=O)[C@@H](CC(=O)O)NC(=O)[C@H](CC(C)C)NC(=O)[C@H](Cc1c[nH]cn1)NC(C)=O)[C@@H](C)CC)C(=O)N[C@@H](Cc1c[nH]c2ccccc12)C(=O)O			37000 nM	> 50000 nM

Further lines, with some results ahead:

EC50 [1]	EC50 (Oryctolagus cuniculus)	Structure (SMILES)	IC50 (Endothelin receptor)	IC50 (Rattus norvegicus)
150 nM	30 nM	CC[C@H](C)[C@H](NC(=O)[C@H](CC(=O)O)NC(=O)[C@H](CCCN)NC(=O)[C@H](NC(C)=O)C(c1ccccc1)c1ccccc1)C(=O)N[C@H](C(=O)N[C@@H](Cc1c[nH]c2ccccc12)C(=O)O)[C@@H](C)CC (Ac-[dDip][Orn]DIIW-OH)		
6000 nM	2600 nM	CC[C@H](C)[C@H](NC(=O)[C@H](CC(=O)O)NC(=O)[C@H](CC(C)C)NC(=O)[C@H](NC(C)=O)C(c1ccccc1)c1ccccc1)C(=O)N[C@H](C(=O)N[C@@H](Cc1c[nH]c2ccccc12)C(=O)O)C(C)C (Ac-[dDip]LDIVW-OH)		
60 nM	1300 nM	CC[C@H](C)[C@H](NC(=O)[C@H](Cc1ccccc1)NC(=O)[C@H](CC(C)C)NC(=O)[C@H](NC(C)=O)C(c1ccccc1)c1ccccc1)C(=O)N[C@H](C(=O)N[C@@H](Cc1c[nH]c2ccccc12)C(=O)O)[C@@H](C)CC (Ac-[dDip]LFIIW-OH)		
50 nM	29 nM	CC[C@H](C)[C@H](NC(=O)[C@@H](NC(=O)[C@H](CC(=O)O)NC(=O)[C@H](CC(C)C)NC(=O)[C@H](NC(C)=O)C(c1ccccc1)c1ccccc1)C(C)C)C(=O)N[C@@H](Cc1c[nH]c2ccccc12)C(=O)O (Ac-[dDip]LDVIW-OH)		
52 nM	130 nM	CC[C@H](C)[C@H](NC(=O)[C@H](CC(=O)O)NC(=O)[C@H](CCC(=O)O)NC(=O)[C@H](NC(C)=O)C(c1ccccc1)c1ccccc1)C(=O)N[C@H](C(=O)N[C@@H](Cc1c[nH]c2ccccc12)C(=O)O)[C@@H](C)CC (Ac-[dDip]EDIIW-OH)		
